# Test results: ChEMBL document CHEMBL4184106, “Discovering alkylamide derivatives of bexarotene as new therapeutic agents against triple-negative breast cancer” (Bioorg Med Chem Lett, 2018)
# Active and inactive are the calls of the source. No cut-off for these calls is given here.
# Legend:
# MCF7 [1] = experiment: Inhibition of mammosphere formation in human MCF7 cells assessed as ratio of C-Myc to beta actin level at 5 uM by Western blot analysis (Rvb= 1); assay type: functional
# In short: (§1)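 Post-treatment cell lysates were probed by Western blot for CSC markers, with β-actin as the loading control. Band densitometry was normalized to DMSO-treated samples.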
# MCF7 [2] = experiment: Cytotoxicity against human MCF7 cells assessed as reduction in cell viability at 5 uM by MTT assay; assay type: functional
# MDA-MB-231 [3] = experiment: Cytotoxicity against human MDA-MB-231 cells assessed as reduction in cell viability at 5 uM by MTT assay; assay type: functional
# BT-549 [4] = experiment: Cytotoxicity against human BT549 cells assessed as reduction in cell viability at 5 uM by MTT assay; assay type: functional
# MCF-10A [5] = experiment: Cytotoxicity against human MCF10A cells assessed as reduction in cell viability at 5 uM by MTT assay; assay type: cell-based
# MDA-MB-231 [6] = experiment: Cytotoxicity against human MDA-MB-231 cells assessed as reduction in cell viability by MTT assay; assay type: functional, cell-based
# BT-549 [7] = experiment: Cytotoxicity against human BT549 cells assessed as reduction in cell viability by MTT assay; assay type: functional, cell-based
# MDA-MB-231 [8] = experiment: Induction of apoptosis in human MDA-MB-231 cells assessed as ratio of cleaved caspase-3 to beta-actin level at 5 uM by western blot analysis (reference value: 1); assay type: functional
# BT-549 [9] = experiment: Induction of apoptosis in human BT549 cells assessed as ratio of cleaved caspase-3 to beta-actin level at 5 uM by western blot analysis (reference value: 1); assay type: functional
# MCF-10A [10] = experiment: Induction of apoptosis in human MCF10A cells assessed as ratio of cleaved caspase-3 to beta-actin level at 5 uM by western blot analysis (reference value: 1); assay type: cell-based
# MCF7 [11] = experiment: Induction of apoptosis in human MCF7 cells assessed as ratio of cleaved caspase-3 to beta-actin level at 5 uM by western blot analysis (reference value: 1); assay type: functional
# MDA-MB-231 [12] = experiment: Induction of apoptosis in human MDA-MB-231 cells assessed as ratio of cleaved caspase-8 to beta-actin level at 5 uM by western blot analysis (reference value: 1); assay type: functional
# BT-549 [13] = experiment: Induction of apoptosis in human BT549 cells assessed as ratio of cleaved caspase-8 to beta-actin level at 5 uM by western blot analysis (reference value: 1); assay type: functional
# MCF-10A [14] = experiment: Induction of apoptosis in human MCF10A cells assessed as ratio of cleaved caspase-8 to beta-actin level at 5 uM by western blot analysis (reference value: 1); assay type: cell-based
# MCF7 [15] = experiment: Induction of apoptosis in human MCF7 cells assessed as ratio of cleaved caspase-8 to beta-actin level at 5 uM by western blot analysis (reference value: 1); assay type: functional
# MDA-MB-231 [16] = experiment: Induction of apoptosis in human MDA-MB-231 cells assessed as ratio of cleaved caspase-9 to beta-actin level at 5 uM by western blot analysis (reference value: 1); assay type: functional
# BT-549 [17] = experiment: Induction of apoptosis in human BT549 cells assessed as ratio of cleaved caspase-9 to beta-actin level at 5 uM by western blot analysis (reference value: 1); assay type: functional
# MCF-10A [18] = experiment: Induction of apoptosis in human MCF10A cells assessed as ratio of cleaved caspase-9 to beta-actin level at 5 uM by western blot analysis (reference value: 1); assay type: cell-based
# MCF7 [19] = experiment: Induction of apoptosis in human MCF7 cells assessed as ratio of cleaved caspase-9 to beta-actin level at 5 uM by western blot analysis (reference value: 1); assay type: functional
# MDA-MB-231 [20] = experiment: Induction of apoptosis in nuclear fractions of human MDA-MB-231 cells assessed as ratio of cleaved PARP to beta-actin level at 10 uM by western blot analysis (reference value: 1); assay type: functional
# MCF7 [21] = experiment: Inhibition of colony formation in human MCF7 cells at 5 uM supplemented with fresh medium containing compound every 3 to 4 days for 7 days by crystal violet staining based adherent cell colony-forming assay; assay type: functional
# In short: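 MCF-7 cells were plated for adherent colony formation and treated for 7 days. Colonies were counted at the end of treatment and normalized to untreated samples.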
# MDA-MB-231 [22] = experiment: Inhibition of colony formation in human MDA-MB-231 cells at 10 uM supplemented with fresh medium containing compound every 3 days for 10 days by microscopic method based soft agar colony formation assay; assay type: functional, cell-based
# MDA-MB-231 [23] = experiment: Anti-migratory activity against human MDA-MB-231 cells assessed as reduction in wound closure at 5 uM up to 24 hrs by wound-healing assay; assay type: functional, cell-based
# In short: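 MDA-MB-231 monolayer was scratched to make a wound gap. Cells were treated alongside a DMSO vehicle control, and migration into the gap was imaged at 24 h.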
# MCF7 [24] = experiment: Inhibition of mammosphere formation in human MCF7 cells at 10 uM after 7 days by microscopic method; assay type: functional, cell-based
# In short: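 MCF-7 cells were grown under mammosphere-forming conditions with compound. Spheres 60 μm or larger were counted for quantitation.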
# MCF7 [25] = experiment: Inhibition of mammosphere formation in human MCF7 cells assessed as ratio of KLF4 to beta actin level at 5 uM by Western blot analysis (Rvb= 1); assay type: functional; in short: as §1
# MCF7 [26] = experiment: Inhibition of mammosphere formation in human MCF7 cells assessed as ratio of Nanog to beta actin level at 5 uM by Western blot analysis (Rvb= 1); assay type: functional; in short: as §1
# MCF7 [27] = experiment: Inhibition of mammosphere formation in human MCF7 cells assessed as ratio of Oct4A to beta actin level at 5 uM by Western blot analysis (Rvb= 1); assay type: functional; in short: as §1
# MCF7 [28] = experiment: Inhibition of mammosphere formation in human MCF7 cells assessed as ratio of Sox2 to beta actin level at 5 uM by Western blot analysis (Rvb= 1); assay type: functional; in short: as §1
# MDA-MB-231 [29] = experiment: Inhibition of mammosphere formation in human MDA-MB-231 cells assessed as ratio of C-Myc to beta actin level at 5 uM by Western blot analysis (Rvb= 1); assay type: functional; in short: as §1
# MDA-MB-231 [30] = experiment: Inhibition of mammosphere formation in human MDA-MB-231 cells assessed as ratio of KLF4 to beta actin level at 5 uM by Western blot analysis (Rvb= 1); assay type: functional; in short: as §1
# BT-549 [31] = experiment: Inhibition of mammosphere formation in human BT549 cells assessed as ratio of C-Myc to beta actin level at 5 uM by Western blot analysis (Rvb= 1); assay type: functional
# BT-549 [32] = experiment: Inhibition of mammosphere formation in human BT549 cells assessed as ratio of KLF4 to beta actin level at 5 uM by Western blot analysis (Rvb= 1); assay type: functional
# MDA-MB-231 [33] = experiment: Effect on epithelial-mesenchymal transition in human MDA-MB-231 cells assessed as ratio of E-cadherin to beta-actin level at 5 uM by Western blot analysis (reference value: 1); assay type: functional
# MDA-MB-231 [34] = experiment: Effect on epithelial-mesenchymal transition in human MDA-MB-231 cells assessed as ratio of vimentin to beta-actin level at 5 uM by Western blot analysis (reference value: 1); assay type: functional
# MDA-MB-231 [35] = experiment: Effect on epithelial-mesenchymal transition in human MDA-MB-231 cells assessed as ratio of slug to beta-actin level at 5 uM by Western blot analysis (reference value: 1); assay type: functional
# BT-549 [36] = experiment: Effect on epithelial-mesenchymal transition in human BT549 cells assessed as ratio of E-cadherin to beta-actin level at 5 uM by Western blot analysis (reference value: 1); assay type: functional
# BT-549 [37] = experiment: Effect on epithelial-mesenchymal transition in human BT549 cells assessed as ratio of vimentin to beta-actin level at 5 uM by Western blot analysis (reference value: 1); assay type: functional
# BT-549 [38] = experiment: Effect on epithelial-mesenchymal transition in human BT549 cells assessed as ratio of slug to beta-actin level at 5 uM by Western blot analysis (reference value: 1); assay type: functional
# MDA-MB-231 [39] = experiment: Effect on beta-catenin translocation in cytosolic fraction of human MDA-MB-231 cells assessed as ratio of beta-catenin to beta-actin level at 10 uM by Western blot analysis (reference value: 1); assay type: functional
# MDA-MB-231 [40] = experiment: Effect on beta-catenin translocation in nuclear fraction of human MDA-MB-231 cells assessed as ratio of beta-catenin to beta-actin level at 10 uM by Western blot analysis (reference value: 1); assay type: functional
# MDA-MB-231 [41] = experiment: Induction of apoptosis in nuclear fractions of human MDA-MB-231 cells assessed as ratio of PARP to beta-actin level at 10 uM by western blot analysis (reference value: 1); assay type: functional
# BT-549 [42] = experiment: Effect on beta-catenin translocation in cytosolic fraction of human BT549 cells assessed as ratio of beta-catenin to beta-actin level at 10 uM by Western blot analysis (reference value: 1); assay type: functional
# BT-549 [43] = experiment: Effect on beta-catenin translocation in nuclear fraction of human BT549 cells assessed as ratio of beta-catenin to beta-actin level at 10 uM by Western blot analysis (reference value: 1); assay type: functional
# BT-549 [44] = experiment: Induction of apoptosis in nuclear fractions of human BT549 cells assessed as ratio of PARP to beta-actin level at 10 uM by western blot analysis (reference value: 1); assay type: functional
# BT-549 [45] = experiment: Induction of apoptosis in nuclear fractions of human BT549 cells assessed as ratio of cleaved PARP to beta-actin level at 5 uM by western blot analysis (reference value: 1)
smiles,measurement,setting,value
C=C(c1ccc(C(=O)O)cc1)c1cc2c(cc1C)C(C)(C)CCC2(C)C [BEXAROTENE],Ratio,MCF7 [1],1
same,Activity,MCF7 [2],inactive
same,Activity,MDA-MB-231 [3],inactive
same,Activity,BT-549 [4],inactive
same,Activity,MCF-10A [5],Non-Toxic
same,EC50,MDA-MB-231 [6],> 56 µM
same,EC50,BT-549 [7],> 56 µM
same,Ratio,MDA-MB-231 [8],2.7
same,Ratio,BT-549 [9],1.1
same,Ratio,MCF-10A [10],0.95
same,Ratio,MCF7 [11],0.9
same,Ratio,MDA-MB-231 [12],3.4
same,Ratio,BT-549 [13],1.1
same,Ratio,MCF-10A [14],1
same,Ratio,MCF7 [15],1
same,Ratio,MDA-MB-231 [16],3.2
same,Ratio,BT-549 [17],1.3
same,Ratio,MCF-10A [18],1.1
same,Ratio,MCF7 [19],1.2
same,Ratio,MDA-MB-231 [20],1.6
same,inhibition,MCF7 [21],inactive
same,inhibition,MDA-MB-231 [22],inactive
same,Activity,MDA-MB-231 [23],inactive
same,inhibition,MCF7 [24],inactive
same,Ratio,MCF7 [25],1
same,Ratio,MCF7 [26],1
same,Ratio,MCF7 [27],1.2
same,Ratio,MCF7 [28],0.8
same,Ratio,MDA-MB-231 [29],1.2
same,Ratio,MDA-MB-231 [30],1.3
same,Ratio,BT-549 [31],1.4
same,Ratio,BT-549 [32],1.2
same,Ratio,MDA-MB-231 [33],10.8
same,Ratio,MDA-MB-231 [34],0.4
same,Ratio,MDA-MB-231 [35],1
same,Ratio,BT-549 [36],9.2
same,Ratio,BT-549 [37],0.9
same,Ratio,BT-549 [38],1.3
same,Ratio,MDA-MB-231 [39],2.4
same,Ratio,MDA-MB-231 [40],1.8
same,Ratio,MDA-MB-231 [41],0.9
same,Ratio,BT-549 [42],2.2
same,Ratio,BT-549 [43],0.7
same,Ratio,BT-549 [44],1.8
same,Ratio,BT-549 [45],1.7
